We go through one compound from ChEMBL document CHEMBL6134793, “Synthesis and structure-activity study of the antimicrobial lipopeptide brevibacillin” (RSC Med Chem, 2024).

The source made the active and inactive calls. Bounds are passed on as bounds.

Data set [1] has as its system Staphylococcus aureus. The data set can be described thus: Antimicrobial activity against Staphylococcus aureus ATCC 6538 assessed as growth inhibition at 128 ug/ml by radial diffusion assay. The format is functional, organism-based. Conditions: dose 128.0 µg/ml. Summed up:
(§1)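 Agar well diffusion. Overnight cultures inoculated at 1% into 0.75% soft agar (TSB for S. aureus, LB for P. aeruginosa). Each well received 80 μL of peptide at 128 μg mL−1 in water with 10% DMSO; 10% DMSO served as negative control. Inhibition zone diameter scored after strain-specific incubation.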

Data set [2] relates to Pseudomonas aeruginosa. As to the kind of experiment: Antimicrobial activity against Pseudomonas aeruginosa ATCC […] assessed as growth inhibition at 128 ug/ml by radial diffusion assay. The format is functional, organism-based. Conditions: dose 128.0 µg/ml. The gist of the method: as §1
Data set [3] concerns Staphylococcus aureus. As to the kind of experiment: Antimicrobial activity against Staphylococcus aureus ATCC 6538 assessed as growth inhibition by microdilution assay. The format is functional. Summed up: (§2)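 Twofold serial microdilution of peptide (stocks 2 mg mL−1, diluted to 512 μg mL−1 in water with 10% DMSO) in strain medium, about 1 × 10^4 cfu per well. Media: TSB 20 h 37 °C (S. aureus, L. monocytogenes, B. subtilis, E. faecalis); LB 20 h 37 °C (P. aeruginosa, S. enterica, E. coli); Brucella 48 h 37 °C (C. coli). A595 read; MIC = lowest concentration with no visible growth; triplicate.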

The subject of data set [4] is Listeria monocytogenes. The data set can be described thus: Antimicrobial activity against Listeria monocytogenes ATCC 19111 assessed as growth inhibition by microdilution assay. Format: functional. Summed up:
as §2

In data set [5] the test system is Bacillus subtilis. The data set can be described thus: Antimicrobial activity against Bacillus subtilis ATCC 23957 assessed as growth inhibition by microdilution assay. Format: functional. The gist of the method: as §2
(In general: Broth dilution looks for growth in wells or tubes with falling amounts of substance.)

Data set [6] concerns Enterococcus faecalis. The data set can be described thus: Antimicrobial activity against Enterococcus faecalis ATCC 29212 assessed as growth inhibition by microdilution assay. Format: functional. The gist of the method:
as §2

For data set [7], the system named is Clostridium perfringens. The data set can be described thus: Antimicrobial activity against Clostridium perfringens ATCC 3628 assessed as growth inhibition by microdilution assay. Format: functional. Summed up:
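Broth microdilution: twofold serial peptide dilutions in reinforced clostridial medium (RCM), seeded with about 1 × 10^4 cfu per well, incubated 20 h at 37 °C. Working solution 512 μg mL−1 made from a 2 mg mL−1 stock in water with 10% DMSO. Growth read as absorbance at 595 nm. MIC taken as the lowest concentration giving complete inhibition of visible growth; run in triplicate.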

Data set [8] deals with Pseudomonas aeruginosa. The data set can be described thus: Antimicrobial activity against Pseudomonas aeruginosa ATCC […] assessed as growth inhibition by microdilution assay. The format is functional. Summed up:
as §2

Data set [9] in a line: Antimicrobial activity against Salmonella enterica serovar Newport ATCC 6962 assessed as growth inhibition by microdilution assay. Format: functional, Salmonella enterica subsp. enterica serovar Newport. The gist of the method: as §2
Data set [10] concerns Escherichia coli. As to the kind of experiment: Antimicrobial activity against Escherichia coli ATCC 25922 assessed as growth inhibition by microdilution assay. The format is functional. The gist of the method:
as §2

For data set [11], the system named is Campylobacter coli. The data set can be described thus: Antimicrobial activity against Campylobacter coli ATCC 33559 assessed as growth inhibition by microdilution assay. The format is functional. The gist of the method:
as §2

Data set [12] is described as follows: Hemolytic activity in human erythrocytes at 128 to 256 ug/ml measured after 1 hr by absorbance based assay. Conditions: erythrocyte, dose 128-256 µg/ml. The format is toxicity, cell-based. Summed up: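 Washed human donor erythrocytes at 1% hematocrit in PBS pH 7.4 exposed to twofold peptide dilutions (final 2–256 μg mL−1, up to 1% DMSO) for 1 h at 37 °C. After centrifugation, supernatant A405 read. % hemolysis relative to PBS (0%) and 1% Triton X-100 (100%). Triplicate; mean ± SEM.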

A short description of data set [13]: Cytotoxicity against human Caco-2 cells assessed as inhibition of cell viability incubated for 48 hrs by Cell Titer GLO assay. Format: toxicity, cell-based. Summed up:
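Caco-2 cells in DMEM with 10% FCS, seeded 25 000 per well, adhered overnight, then given peptide at 2–256 μg mL−1 in complete medium for 48 h at 37 °C, 5% CO2. Controls: cisplatin 125 μM; 0.1% DMSO medium. Viability by ATP luminescence (CellTiter-Glo) versus untreated cells; IC50 from dose–response; mean ± SEM of at least three independent experiments.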

The MIC is the smallest concentration in the dilution series that meets the test's criterion for growth inhibition. Usually IC50 stands for the concentration at which inhibition is half-maximal. As to `C/C=C(/NC(=O)[C@@H](O)[C@@H](C)CC)C(=O)N[C@@H](CC(C)C)C(=O)N[C@H](CCCN)C(=O)N[C@H](C(=O)N[C@H](C(=O)N[C@H](C(=O)N[C@H](CCCCN)C(=O)N[C@H](C(=O)N[C@H](C(=O)N[C@@H](CCCCN)C(=O)N[C@H](Cc1ccc(O)cc1)C(=O)N[C@@H](CC(C)C)C(=O)N[C@H](C(=O)O)C(C)C)C(C)C)C(C)C)C(C)C)[C@@H](C)CC)[C@@H](C)CC`, the “growth inhibition (qualitative call)” value in data set [1] and in data set [2] was “inactive” each time. In addition, the MIC in [3] was over 128 µg/mL; in data set [4] it was 128 µg/mL; in data set [5] it was over 128 µg/mL; in data set [6], over 128 µg/mL; in data set [7] it was over 128 µg/mL; in data set [8] it was over 128 µg/mL. Further, the MIC in data set [9] was over 128 µg/mL; in data set [10], over 128 µg/mL; in [11] it was 32 µg/mL. The Activity entry in data set [12] is recorded as “Non-toxic”. The IC50 at 48 h in data set [13] is over 256 µg/mL.
